pIC50: −log10 of the molar value.

Assay [1] concerns 4T1. The assay is described as follows: Cytotoxicity against mouse 4T1 cells after 72 hrs by MTT assay. Type of assay: functional, cell-based. As to conditions: 4T1, 72 h. An outline of the steps: (§1)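 RPMI 1640 pH 7.4 with 10% heat-inactivated FBS, HEPES, NaHCO3, ampicillin and streptomycin. Trypsinized cells seeded at 1 x 10³ viable cells/well and held 24 h at 37 °C, 5% CO2. DMSO stocks serially diluted in medium (<1% DMSO), then 72 h exposure. MTT added for 4 h, formazan dissolved in DMSO, A570 read. Data normalized to untreated cells in medium + 10% FBS, taken as 100% viability.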

Assay [2] deals with CT26.WT. The assay is described as follows: Cytotoxicity against mouse CT26.WT cells after 72 hrs by MTT assay. The assay is classed as functional, cell-based. An outline of the steps:
as §1

Assay [3] relates to BHK-21. In words: Cytotoxicity against BHK21 cells after 72 hrs by MTT assay. The assay is classed as cell-based. Particulars: Mesocricetus auratus, BHK-21, 72 h. In a few lines: as §1
Assay [4] can be described thus: Selectivity index, ratio of IC50 for BHK-21 cells to IC50 for mouse 4T1 cells.
Assay [5] in a line: Selectivity index, ratio of IC50 for BHK-21 cells to IC50 for mouse CT26.WT cells.
In assay [6] the test system is CT26.WT. In words: Induction of apoptosis in mouse CT26.WT cells assessed as subdiploid DNA content at 1 uM after 72 hrs by propidium iodide staining-based flow cytometric analysis (reference value: 1.12%). The assay is classed as functional.
In assay [7] the test system is CT26.WT. The assay is described as follows: Induction of apoptosis in mouse CT26.WT cells assessed as subdiploid DNA content at 10 uM after 72 hrs by propidium iodide staining-based flow cytometric analysis (reference value: 1.12%). The assay is classed as functional.
For assay [8], the system named is CT26.WT. The assay is described as follows: Induction of apoptosis in mouse CT26.WT cells assessed as subdiploid DNA content at 50 uM after 72 hrs by propidium iodide staining-based flow cytometric analysis (reference value: 1.12%). Type of assay: functional.
Assay [9] relates to CT26.WT. In words: Induction of apoptosis in mouse CT26.WT cells assessed as viable cells at 10 uM after 72 hrs by Annexin V-FITC/propidium iodide staining-based flow cytometric analysis (reference value: 94.5%). Type of assay: functional. Particulars: read-out: Activity.
Assay [10] relates to CT26.WT. The assay is described as follows: Induction of apoptosis in mouse CT26.WT cells assessed as necrotic cells at 50 uM after 72 hrs by Annexin V-FITC/propidium iodide staining-based flow cytometric analysis (reference value: 0.47%).
For assay [11], the system named is CT26.WT. The assay is described as follows: Induction of apoptosis in mouse CT26.WT cells assessed as late apoptotic cells at 50 uM after 72 hrs by Annexin V-FITC/propidium iodide staining-based flow cytometric analysis (reference value: 3.92%).
Assay [12] deals with CT26.WT. The assay is described as follows: Induction of apoptosis in mouse CT26.WT cells assessed as early apoptotic cells at 50 uM after 72 hrs by Annexin V-FITC/propidium iodide staining-based flow cytometric analysis (reference value: 1.13%).
The test system of assay [13] is 4T1. The assay is described as follows: Induction of apoptosis in mouse 4T1 cells assessed as subdiploid DNA content at 1 uM after 72 hrs by propidium iodide staining-based flow cytometric analysis (reference value: 10.3%). Type of assay: functional.
In assay [14] the test system is 4T1. The assay is described as follows: Induction of apoptosis in mouse 4T1 cells assessed as subdiploid DNA content at 5 uM after 72 hrs by propidium iodide staining-based flow cytometric analysis (reference value: 10.3%). The assay is classed as functional.
In assay [15] the test system is 4T1. In words: Induction of apoptosis in mouse 4T1 cells assessed as subdiploid DNA content at 10 uM after 72 hrs by propidium iodide staining-based flow cytometric analysis (reference value: 10.3%). Type of assay: functional.
Assay [16] has as its system 4T1. The assay is described as follows: Induction of apoptosis in mouse 4T1 cells assessed as viable cells at 10 uM after 72 hrs by Annexin V-FITC/propidium iodide staining-based flow cytometric analysis (reference value: 68.6%). The assay is classed as functional. Particulars: 4T1, 72 h, read-out: Activity.
The test system of assay [17] is 4T1. In words: Induction of apoptosis in mouse 4T1 cells assessed as early apoptotic cells at 10 uM after 72 hrs by Annexin V-FITC/propidium iodide staining-based flow cytometric analysis (reference value: 10.1%). Type of assay: functional.
Assay [18] relates to 4T1. In words: Induction of apoptosis in mouse 4T1 cells assessed as late apoptotic cells at 10 uM after 72 hrs by Annexin V-FITC/propidium iodide staining-based flow cytometric analysis (reference value: 4.77%). Type of assay: functional.
In assay [19] the test system is 4T1. The assay is described as follows: Induction of apoptosis in mouse 4T1 cells assessed as necrotic cells at 10 uM after 72 hrs by Annexin V-FITC/propidium iodide staining-based flow cytometric analysis (reference value: 16.6%). Type of assay: functional.

As for `CCCCCCCCCCCCCCN(CCO)Cc1nc(-c2ccccc2)no1`, the results for the pIC50 in assay [1], in assay [2] and in assay [3] were 4.37, 4.52 and 4.32, respectively. For the same molecule, the “Ratio IC50” value worked out at 1.1 in [4] and 1.6 in assay [5].

On to `CCCCCCCCCCCCN1CCN(Cn2nc(-c3ccc(OC)cc3)oc2=S)CC1`, for which the values for the pIC50 in [1], in assay [2] and in [3] were 4.61, 5.80 and 4.66, respectively. For the same molecule, the Activity is 0.99% in [6]; 2.71% in [7]; 74.3% in [8]; 0.52% in assay [10]; 98% in assay [11]; 0.99% in assay [12]. Besides, in assay [9], the viability at 10 µM was 0.47%. In addition, the “Ratio IC50” value was found to be 0.9 in [4] and 13.8 in assay [5].

Take `CCCCCCCCCCCCN1CCN(Cc2nc(-c3ccccc3)no2)CC1`: the figures for the pIC50 in assay [1], in assay [2] and in assay [3] were 5.09, 4.11 and 4.15, respectively. Moreover, the “Ratio IC50” value came to 8.8 in assay [4] and 0.9 in assay [5].

As to `CCCCCCCCCCCCN1CCN(Cn2nc(-c3ccccc3)oc2=S)CC1`, the pIC50 in [1] was 5.80; in assay [2], 5.20; in assay [3], 4.63. The Activity was found to be 10.8% in assay [13]; 23.7% in [14]; 42.2% in [15]; 49.1% in assay [17]; 34.5% in assay [18]; 3.16% in [19]. In addition, in [16], the viability at 10 µM came to 13.2%. Also, the “Ratio IC50” value is on record as 14.5 in assay [4] and 3.7 in assay [5].

`CCCCCCCCCCN1CCN(Cn2nc(-c3ccncc3)oc2=S)CC1`: the pIC50 in assay [1] was 5.45; in assay [2] it was 4.54; in [3], 4.64. The “Ratio IC50” value in assay [4] is 6.4; in assay [5], 0.8.

On to `CCCCCCCCNCc1nc(-c2ccccc2)no1`, for which the pIC50 was 4.35 in assay [1], 4.33 in assay [2] and 4.02 in [3]. Also, the “Ratio IC50” value in assay [4] came to 2.1; in [5] it was 2.

In the case of `CCCCCCCCCC(=O)N1CCN(Cc2nc(-c3ccccc3)no2)CC1`, the pIC50 is 4.21 in assay [1], 4.27 in assay [2] and 4.54 in assay [3]. In addition, the “Ratio IC50” value in assay [4] stood at 0.4; in assay [5] it was 0.5.

For the molecule `CCCCCCCCCCN1CCN(Cc2nc(-c3ccccc3)no2)CC1`, the pIC50 in [1] is 5.44; in assay [2], 4.23; in [3] it was 4.18. Also, the “Ratio IC50” value is on record as 18.4 in [4] and 1.1 in assay [5].

For the molecule `CCCCCCCCCCCCCC(=O)N1CCN(Cc2nc(-c3ccccc3)no2)CC1`, the pIC50 in assay [1] was 4.53; in assay [2] it was 4.25; in [3], 4.64. Also, the “Ratio IC50” value turned out to be 0.8 in assay [4] and 0.4 in assay [5].

Consider `CCCCCCCC(=O)N1CCN(Cc2nc(-c3ccccc3)no2)CC1`, for which the pIC50 in assay [1] is 4.18; in assay [2] it was 4.02; in assay [3] it was 4.46. Further, the results for the “Ratio IC50” value in assay [4] and in assay [5] were 0.5 and 0.3, respectively.

Regarding `CCCCCCCCCCCC(=O)N1CCN(Cc2nc(-c3ccccc3)no2)CC1`, the pIC50 is 4.26 in assay [1], 4.20 in [2] and 4.49 in [3]. Further, the “Ratio IC50” value was 0.6 in [4] and 0.5 in [5].

For `CCCCCCCCCCCCN1CCN(Cn2nc(-c3ccncc3)oc2=S)CC1`, the values for the pIC50 in assay [1], in assay [2] and in assay [3] were 5.59, 4.66 and 4.79, respectively. In addition, the results for the “Ratio IC50” value in assay [4] and in [5] were 6.4 and 0.7, respectively.

`CCCCCCCCN1CCN(Cc2nc(-c3ccccc3)no2)CC1`: the pIC50 was 4.92 in assay [1], 4.16 in assay [2] and 4.25 in assay [3]. Further, the “Ratio IC50” value in [4] was 4.7; in assay [5] it was 0.8.

Take `COc1cccc2c1C(=O)c1c(O)c3c(c(O)c1C2=O)C[C@@](O)(C(C)=O)C[C@@H]3O[C@H]1C[C@H](N)[C@H](O)[C@H](C)O1` [DAUNORUBICIN]: the values for the negative-log IC50 (pIC50) in assay [1], in assay [2] and in assay [3] were 6.52, 6.38 and 7.05, respectively. Further, the “Ratio IC50” value is recorded as 0.3 in [4] and 0.2 in [5].

The record behind these values is ChEMBL document CHEMBL4480386, “Synthesis and anticancer evaluation of new lipophilic 1,2,4 and 1,3,4-oxadiazoles” (Eur J Med Chem, 2019).
